# Source: PubChem BioAssay
# Sampled rows, rich in hits. Any-hit rate of the full collection: about 6.4%.
# Tb MetRS inh: blocks T. brucei methionyl-tRNA synthetase activity | 360,000 compounds, 0.4% hits | inhibition, % at 11.9 µM | purified T. brucei MetRS, ATP depletion, Kinase-Glo luminescence;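 active means inhibition above a per-plate cutoff of the control wells' mean inhibition plus 3 SD, cut at about 5.5% in these data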;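 further: 0% = DMSO wells median and 100% = median of wells with control inhibitor compound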
#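 Assay system: T. brucei methionyl-tRNA synthetase, purified | Medium: HEPES buffer with MgCl2, KCl, DTT, spermine, BSA, pyrophosphatase | Compound: 11.9 µM single point | Incubation: 15 min enzyme-compound preincubation, 2 h reaction, 10 min detection, 25 °C | Measured by: Kinase-Glo luciferase luminescence reporting remaining unconsumed ATP | Measure: % inhibition normalized to control-well medians | Replication: Singlicate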
# WT yeast gro inh: growth inhibition of WT yeast, mitochondrial fusion screen | mitochondrial fusion phenotypic screen, WT strain | inhibition, % at 10 µM | 190,000 compounds, 2.1% hits | AID 1362; in the data active means inhibition above about 58%; tested in S. cerevisiae
# MPTP block: blocks calcium-induced mitochondrial swelling. isolated mouse mitochondria, Ca2+ swelling absorbance, 30 min. inhibition, % at 10 µM. 360,000 compounds, 1.4% hits;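 active means inhibition of 50% or more, scaled per plate between neutral and stimulator controls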;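 further: 0% = DMSO wells given calcium and 100% = 1 mM EGTA wells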
# EBV gp42 block: EBV gp42 inhibition. Q1HVG2. Fluorescence polarization binding assay, mP read-out. inhibition, % (tested at 21.74 µM). 220,000 compounds, 0.42% hits. AID 1085; in the data active means inhibition above about 50%
# Target sequence (Q1HVG2 whole entry, looked up): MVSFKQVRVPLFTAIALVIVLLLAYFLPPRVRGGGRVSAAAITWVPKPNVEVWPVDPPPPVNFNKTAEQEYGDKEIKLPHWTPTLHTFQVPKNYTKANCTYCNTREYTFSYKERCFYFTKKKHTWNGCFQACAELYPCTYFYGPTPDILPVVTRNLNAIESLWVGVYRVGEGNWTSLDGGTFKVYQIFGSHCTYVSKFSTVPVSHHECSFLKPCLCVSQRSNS
# CHOP inh: CHOP inhibition in unfolded protein response | inhibition, % at 10 µM | 220,000 compounds, 3.8% hits | AID 2732 | CHO-K1 CHOP-promoter luciferase, tunicamycin-induced, 15-18 h;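 active means compounds that reduced the stress-induced luciferase reporter signal by more than about 70% of percent inhibition, limit read from the data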;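 further: 0% = tunicamycin plus vehicle and 100% = wells without tunicamycin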
# NR3A LBD binder: modulates the human NR3A ligand-binding domain; NR3A LBD differential scanning fluorimetry, Tm shift; 0% = protein alone, 100% = glycine-bound protein; Tm shift relative to glycine control, % at 25 µM; 340,000 compounds, 2.5% hits; AID 1259313;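 active means melting temperature shift of at least 10% of the positive control shift, at one fixed dose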
# CHOP confirm: confirmation of CHOP induction inhibitors. 2,100 compounds, 45% hits. shares compounds with CHOP inh. inhibition, % at 10 µM. CHO-CHOP promoter luciferase reporter, tunicamycin-induced, luminescence. AID 504437;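 active means mean of three repeat readings of reporter signal inhibition above a set limit, cut at about 70% in these data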;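 further: 0% = tunicamycin plus vehicle and 100% = wells lacking tunicamycin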
# * hit, by the source's call; / = no result shown.
SMILES,Tb MetRS inh,WT yeast gro inh,MPTP block,EBV gp42 block,CHOP inh,NR3A LBD binder,CHOP confirm
Clc1ccccc1/C=N/NC1=Nc2cccc3cccc1c23,-1.5,11.1,-0.8,42.8,98.5*,19.2*,-22.4
N#Cc1cc([N+](=O)[O-])c(-n2nnc3ccccc32)c([N+](=O)[O-])c1,0.3,10.7,-1.7,-7.2,107.0*,2.8,23.5
O=C(Nc1ccccc1)NC1CCN(Cc2nnnn2C2CCCCC2)CC1,-0.2,13.9,1.2,-4.7,42.6,3.7,/
Cc1cc(C(C)(C)C)cc(C)c1Cn1c2[n+](c3ccc(C(F)(F)F)cc31)CCCCC2,-0.7,24.8,7.8,-45.2,22.0,-2.8,/
CCCCCCN1C=CC(=C2C(=O)c3ccccc3C2=O)C=C1,1.8,33.1,-3.2,15.1,98.6*,-6.3,101.5*
CC1=NOC(=O)/C1=C\c1ccc(-c2cccc(Cl)c2)o1,-0.7,43.4,4.0,-20.7,101.9*,-3.3,-52.1
CC(C)CCCN1C(Nc2ccccc2)=NC[C@@H]1Cc1ccccc1,1.0,/,1.3,/,/,0.8,/
Cn1c(=O)c2c(ncn2CC(=O)OCC(=O)c2ccc(Br)cc2)n(C)c1=O,-0.1,/,0.9,/,/,/,/
O=C(C[n+]1cn(C(F)F)c2ccccc21)c1ccc(Br)cc1,-0.9,69.6,1.4,-4.7,100.6*,-1.1,15.3
O=C(NC1CC1)C1=C[C@@H](c2coc3ccccc3c2=O)C[C@@H](OCc2ccc(CO)cc2)O1,0.0,2.4,0.7,-8.8,15.0,-1.8,/
CC(=O)Oc1oc(-c2ccccc2)nc1/C=N/c1ccccn1,-0.2,12.5,1.3,-19.4,100.6*,2.1,-42.0
Nc1nonc1-c1nc2ccccc2n1Cc1ccc(F)cc1Cl,-1.7,7.2,-0.8,-9.2,100.0*,-13.7,-41.2
O=[N+]([O-])c1ccc(COc2ccc(-c3[nH]ncc3-c3ccccc3)c(O)c2)cc1,0.1,37.5,25.0,-1.2,99.4*,24.9*,102.2*
O=C1CCCCc2sc(Br)c([N+](=O)[O-])c2N1,-0.6,/,1.3,-5.7,104.7*,-0.1,19.4
Cc1nc2ccc(NC(=O)c3cc([N+](=O)[O-])cc([N+](=O)[O-])c3Cl)cc2s1,0.2,-2.1,6.7,-2.6,107.2*,17.9*,5.6
COc1ccc(-c2csc(-n3ncc(C(=O)O)c3C(F)(F)F)n2)cc1,-0.9,/,1.1,/,/,2.8,/
COc1ccc(-c2cc(C(F)(F)F)nc(S(=O)(=O)CCCC(=O)Nc3cc(C)on3)n2)cc1OC,-0.7,-15.6,0.8,-2.6,105.8*,0.0,-140.3
COc1ccc(-c2ccc(CN3C(CC(C)C)C(=O)N(Cc4cn(Cc5ccco5)nn4)CCS3(=O)=O)cc2)cc1 (stereo not given),-0.4,/,-1.8,/,/,/,/
CN(C)CCn1ccc(O)c(Cc2ccc(Cl)cc2)c1=O,-0.6,/,-0.5,/,/,0.5,/
O=C(O)c1nn(CCOc2cccc(Br)c2)c(=O)c2ccccc12,-0.4,/,0.3,/,/,-10.3,/
CCOC(=O)/C=c1\s/c(=C\c2sccc2C)c(=O)n1CC(=O)NCc1ccc(C)cc1,/,-5.5,/,-26.4,99.4*,/,20.4
Cc1ccc(NC(=O)c2ccc(C#CC3(O)CCCCC3)cc2)cc1C,0.0,-19.9,0.1,-10.4,100.9*,-0.7,105.7*
O=C(Cc1csc(Nc2nc(=S)[nH]c3ccccc23)n1)N1CCN(c2cccc(Cl)c2)CC1,-0.4,9.7,-1.2,-10.5,102.8*,1.7,37.7
Cn1c(=O)n(C)c2cc3[nH]cnc3cc21,-0.8,/,-1.8,/,/,-0.7,/
COc1cc(NC(=O)c2ccco2)c(C(=O)OCC(=O)c2c[nH]c3ccccc23)cc1OC,0.3,-15.8,10.8,-27.8,106.7*,14.1*,41.7
SMILES,Tb MetRS inh,WT yeast gro inh,MPTP block,EBV gp42 block,CHOP inh,NR3A LBD binder,CHOP confirm
Cc1ccc(-n2c(N)c(C(=O)Nc3c(C)n(C)n(-c4ccccc4)c3=O)c3nc4ccccc4nc32)cc1,0.5,20.3,-3.5,20.7,106.7*,-2.2,54.6
O=C(CC1C(=O)NCCN1Cc1cccc(Oc2ccccc2)c1)NCc1cccnc1 (stereo not given),0.2,14.3,-0.3,13.0,6.7,-1.6,/
c1ccc(-c2n[nH]nc2-c2ccccc2)cc1,0.6,-8.4,18.3,-6.2,-37.6,0.1,/
O=C(CN1CCN(Cc2ccccc2)CC1)Nc1cccc(C(F)(F)F)c1,-1.8,12.2,0.3,0.6,31.0,2.0,/
N#C/C(=C\c1ccc(-c2ccc([N+](=O)[O-])cc2)o1)C(=O)Nc1nc(-c2cccs2)cs1,-0.1,/,7.6,28.7,47.1,-1.4,/
Cc1ccc(C(=O)COC(=O)c2cc(=O)[nH]c3ccccc23)cc1C,-0.6,2.4,-0.9,-91.4,102.4*,1.4,15.4
C=CCC(Nc1ccccc1)C12C=CC(O1)C(C(=O)OC)=C2C(=O)OC (stereo not given),-0.9,-15.8,-1.9,4.5,111.9*,1.5,41.9
COc1cc(C=NNc2ccccc2)ccc1OC(=O)c1ccccc1,-0.4,/,-1.0,/,/,/,/
CC(=O)c1cc2c(cc1NC(=O)CN1CCN(c3ccc(F)cc3)CC1)OCO2,-0.6,4.0,-0.4,9.9,97.2*,-0.1,18.8
CCOC(=O)Cc1csc(NC(=O)COc2ccccc2OCC)n1,-1.1,11.4,1.3,-0.9,28.2,1.1,/
COc1cc(/C=N/N=C(/C(=O)c2ccccc2)c2ccccc2)cc(OC)c1O,0.2,72.2*,2.7,-6.0,99.1*,-10.7,1.4
CCC1CCCCN1Cc1ccc(OC)c(C)c1 (stereo not given),-0.3,-1.9,-0.7,-17.9,-4.5,2.3,/
C[C@H]1CN([C@@H](C)CO)C(=O)Cc2cc(NS(=O)(=O)c3cn(C)cn3)ccc2O[C@@H]1CN(C)C(=O)Nc1ccc(F)cc1,-0.4,/,-1.9,/,/,-0.7,/
Cn1c(COc2ccccc2O)[n+](C)c2ccccc21,-0.8,/,0.0,/,/,-2.3,/
CCN(CC)c1ccc2cc(-c3nc4ccccc4n3C)c(=O)oc2c1,-1.3,13.5,-1.1,2.2,/,2.0,/
COc1ccc(OC)c2sc(NC(=O)c3ccc(Cl)s3)nc12,-0.5,21.7,2.0,-1.5,103.0*,-5.3,85.8*
COc1ccc(-c2nc(NC(=O)Cn3ccc(C(F)(F)F)n3)sc2C)cc1,0.0,22.7,-3.2,-2.9,103.3*,2.2,73.6*
Cc1ccc(C2CN(C)C3(C(=O)Nc4ccccc43)C23COc2ccccc2C3=O)cc1 (stereo not given),-1.6,72.9*,10.4,8.4,106.8*,-2.8,88.1*
Cc1cccc(OCc2n(CC(=O)OC3CC(C)CCC3C(C)C)c3ccccc3[n+]2C)c1 (stereo not given),-0.5,43.5,8.6,-10.8,108.8*,-8.1,77.7*
O=C(CN(Cc1ccccc1F)C(=O)c1csnn1)NC1CCCCC1,0.2,/,-1.5,/,/,-0.4,/
